Test system: MS2 coat protein
Assay: apparent Kd, MS2 coat protein; higher = weaker binding; RNA-MaP array; FMN 200 µM where present
Procedure, shortened: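 Stalled E. coli RNA polymerase transcribed the designs on Illumina sequencing-chip clusters. SNAP-549-labelled MS2 coat protein was titrated from 0.7 or 1.5 nM, doubling to 3 µM, without and then with constant ligand, in 100 mM Tris-HCl pH 7.5, 80 mM KCl, 4 mM MgCl2, BSA, DTT, yeast tRNA and Tween-20. Per-cluster binding curves were fitted to green signal normalised to red-channel RNA signal and control-cluster median Fmax. The apparent Kd is the median of the filtered fits.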

[1] = designed as: OFF switch for flavin mononucleotide, no ligand
[2] = ligand present: flavin mononucleotide, designed as: OFF switch for flavin mononucleotide
[3] = designed as: ON switch for flavin mononucleotide, no ligand
[4] = ligand present: flavin mononucleotide, designed as: ON switch for flavin mononucleotide

Sequence	apparent Kd [1]	apparent Kd [2]	apparent Kd [3]	apparent Kd [4]
AAGUAAGGAGGAUAUACGUCAUAGACCGCAAUAUGUCAUAGACAUGAGGAUCACCCAUGUAGAAGGCUUUAACA	34.7 nM	26.2 nM		
GCAUCACAUGAGGAUCACCCAUGUCUUCGGAGUCGAGGAUAUGGUCACUGUAAACAGUGGCCAGAAGGCGAGGUGC			67.6 nM	38.3 nM
AAAAAGGCAGGAUAUACAUGAGGAUCACCCAUGUAAAGAAAGAAAGAAGAAAGGGAAAGUAGAAGGGCCAAAAA	38.2 nM	46 nM		
ACAUUAGUAUCACAUGUAUUACAUGAGGAUCACCCAUGUUACUAGGAUAUGUAUUAGAAUUUACAACAGAAGGAGUUAAUUUGU	7.52 nM	7.7 nM		
UUAUUGGUAGUGAGGAUAUCGGUUUGAUAGAUAUUCGAGAAGGCACAUGAGGAUCACCCAUGUAAGAUUGGGAA	201 nM	196 nM		
ACAUACAUUCGAGGAUAUCGGUGAUUAAUAAUACGAGAAGGCGAUUUAAGAUAUAAAAUUUUAGACAUGAGGAUCACCCAUGUA			27.9 nM	23.9 nM
AAAAGACAUGAGGAUCACCCAUGUCAAGACGUGGGAGGAUAUGCAUGGAAAACAUGCUGUGCAGAAGGCCCGUGUC			25.6 nM	17.9 nM
GCCUCACAUGAGGAUCACCCAUGUCAGGAUAUCUCGUGCGCAGUAAUUAUCUGGCUAAAGAGAAGGGACAUUAA	47 nM	99 nM		
GACUGCCGAGGAUAUACAUGAGGAUCACCCAUGUGCUUCAGCAUUUAAUAAUGCAUGGGUAGAAGGCGGUAGUC	42.8 nM	74.6 nM		
AAAAACAGAGGAUAUACAAAAUGAUGACGAAAGUCAUCAAAACAUGAGGAUCACCCAUGUAGAAGGCUGAAAAA	25.9 nM	22.9 nM		
GCCUUAUCGGUCAGGAUAUACACCCGUCACUCCUUGUAGAAGGGACAUGAGGAUCACCCAUGUACAUUACAUUG	31.3 nM	28.1 nM		
GCCAGAGCAGGAUAUUCAAUAAUUCACAUGAGGAUCACCCAUGUCCAGCGAAAGCUGGAAGGAGAAGGGCUCUGGC	16.3 nM	13.7 nM		
UGACUAGUAAUGUAUCGAAAGAUCACAUGAGGAUCACCCAUGUAGGAUAUGAGCAGAAAAUCUGCUCAGAAGGACAUGCUAGUC	5.9 nM	7.36 nM		
UGUCGGAGCAGAGGAUAUUACAUGAGGAUCACCCAUGUAUGAACCAAUAGCUGGAAACAGCAAUGUAAGAAGGAUGCUCCGACA	7.14 nM	31.4 nM		
GGGAAGUUAGGAUAUGCUGCUCGUCACUUGCGUGAUGAGUAGCAGAAGGAACAUGAGGAUCACCCAUGUAAAGA	34.3 nM	37.5 nM		
AAGGGAUGAGCGUAGGAUAUAGGAGAAGUGACAUGAGGAUCACCCAUGUAAAAGGAGGGAUGAGACUAGAAGGACGAGGUAGGAG			107 nM	125 nM
CAGACACAUGAGGAUCACCCAUGUGAGGAUAUGCGUACGUUGUCCGUAGGCGACGUGCGCAGAAGGCGCAUUGG	110 nM	252 nM		
UAUAUAUAGUAAGGAUAUGUAAUUAAUUUAUAAACAGAAGGUACUGACAUGAGGAUCACCCAUGUUUUAGUGUGGGCAUGUAGA	95.3 nM	155 nM		
GACAUGAGGAUCACCCAUGUCCAACCAGAAGGCCAGAAAUCGAACCCGUGUAUCGGGUCCGAGAUGGAGGAUAUGGGCGCCGAA			72.4 nM	32.4 nM
GUUUUAUAGAUCCAUUUUAACAACAUGAGGAUCACCCAUGUGCAGGAUAUCGUUUGUUUUAUAUUCGAGAAGGGCAAAUUCAUU	44.3 nM	102 nM		
GUGCGAGUGCCACAGGAUAUACGUGGAUCGACAUGAGGAUCACCCAUGUAUAUCCUAAUAAUUGCGUAGAAGGGUGGUCAGUCGG			786 nM	289 nM
GCCAUCGCAUGAGGAUAUGCUCCCGUUUCGGGAGCAGAAGGCAUGUCACAAGACAUGAGGAUCACCCAUGUAGUUAUGAUGGCA			221 nM	8.6 nM
CCACGAGACUAAGGAUAUGGAGUGUCAACAUAAAACAUGAGGAUCACCCAUGUAAAGAGUACGAUUCAGAAGGUAGAGACGUGG			38.3 nM	23.7 nM
AUGGACGUCGUAGGAUAUGUAGGAUAUUCCUACAUGAGGAUCACCCAUGUUGACAUGGAAGAAGGACAGAAGGACGAUGUCCAU			199 nM	4.47 nM

Sequence	apparent Kd [1]	apparent Kd [2]	apparent Kd [3]	apparent Kd [4]
AAUUUACAGCUAGGAUAUACAUGAGGAUCACCCAUGUAAUCAUAUGAUAUUUUUUUUGUAUGAGUGUAGAAGGAGCAAAUAAAA	9.38 nM	8.69 nM		
CCGUUACAUGAGGAUCACCCAUGUGAGGAUAUCGGGAUGACUGGCAGCGUGCGGGACACGAGAAGGCACUGGGC	55.5 nM	65.1 nM		
AAGCGAGGGACAGGAUAUGCGGCGAAACUCGCCGCAGAAGGGUCGACAUGAGGAUCACCCAUGUCCUUACGCUCCAAGUAGUGG			101 nM	250 nM
GAUGGCGUCCAAGGAUAUCCUGACCGUUAACAUGAGGAUCACCCAUGUUGCCUAAAGGCGGCAUAGGAGAAGGUGGUACUCUGA			111 nM	155 nM
CAGCGCUGUCGAGAGGAUAUGCGGUGAUGGACAUGAGGAUCACCCAUGUUAGCGACAGCAUCACGGCAGAAGGCUCUACCGCUGC			31.5 nM	21.7 nM
AUCAGCUUGUCAGGAUAUGCAUGUCAACGAAAGUUGACAAUCUUAAUAACAUGAGGAUCACCCAUGUAGAAGGGACGAGCUGAU	17.1 nM	19.3 nM		
GGAUGACAAAGUCAUCCAAUUCGAACAUGAGGAUCACCCAUGUAGGAUAUGCUUCUCAAAGAGAAGCAGAAGGACAUGUGCCUU	29.5 nM	215 nM		
CUGGUGUGAGGAUAUCAAAGACCUCGGUAAAGAACCGAGGAUGAGAAGGCACAUGAGGAUCACCCAUGUAACAA	23.3 nM	32.9 nM		
AAAACAUGAGGAUCACCCAUGUAAAGAUCGGUUGAUGAAAGUGAGGAUAUACAAAAUUUUAUGGAGUAGAAGGCACUGGGUUGA			67.4 nM	47.7 nM
CCUGGAUCAUGAGGAUAUGGUACCUUAUUGGUACCAGAAGGCAUGUCUCUUGACAUGAGGAUCACCCAUGUAAUAAAUUCCAGG			841 nM	114 nM
AGUUAAUAUCGAGGAUAUGUCUAGACACAUGAGGAUCACCCAUGUAUGUGUAUAGAAGGCAAAAUUAACAGCAUGUUACAUGCA			30.6 nM	24.9 nM
AAGUUAGGGAGAGGAUAUUGACAUGAGGAUCACCCAUGUAUUUGGGAGUGUUUACUGAAUUCUUACGAGAAGGCUUACGAAAUU	344 nM	259 nM		
UAUAUGUGAGGAUAUCAGGUGUGCUAGCGUACUGGUACAUCUGAGAAGGCACAUGAGGAUCACCCAUGUAUCUU	29.7 nM	110 nM		
GUCUUGUUAGGAUAUCUUACUUUUGCAUCAUAGUAACCAUUGGAGAAGGGACAUGAGGAUCACCCAUGUUUGGU	34.6 nM	30 nM		
GGGCCGGUGGAGAAGGAGCUUGCGAAACGCAUGCUAGGAUAUCCACAUGAGGAUCACCCAUGUGGGAAUAUCUGAUUUUCGCAG	4.36 nM	4.84 nM		
AUAUCUCUAUAAGUUCCAAUACGAACAUGAGGAUCACCCAUGUAGGAUAUGCUAGAAGUAGAGUUGCAGAAGGACAAGUACCUU	7.48 nM	6.75 nM		
ACAUGAGGAUCACCCAUGUAUUACAUGGUUAUGUUUAUUAACAGAAGGCGAAAUUACCACUUGAUCGAGGAUAUGUAUUCAAUU	73 nM	59.7 nM		
GUCGGAAACGACAAUGAUAGGACUGAGGAUAUACAUAAGUAAGUCCACACAUGAGGAUCACCCAUGUAGAAGGCAGUCCUAUCU	21.9 nM	187 nM		
AAGGAUCGAGGAUAUACAUAGAUACAGAUUCAUGUAGAACUACAUGAGGAUCACCCAUGUAGAAGGCGAUCCUA	38.4 nM	291 nM		
CAUCAUUCUGUAAGGAUAUUAAUCGAGUGACUUAUUAAGAAGGUACAUGAGGAUCACCCAUGUGGGAGGUGAGG	363 nM	947 nM		
UAAACAUGAGGAUCACCCAUGUUAUGAUCGGUUGAUGAAAGUGAGGAUAUACAAAAUUUUAUGGAGUAGAAGGCACUGGGUUCU			31.1 nM	29.9 nM
AGAUUACGAGGAUAUCGAGUUUAGUACAUGAGGAUCACCCAUGUUAUCCAGGUCUCGUUUCGAGAAGGCGUGAUUC	256 nM	92.3 nM		
AGAAAUUAGUGAGGAUAUGCAUAAUUUGUAGCUGCAGAAGGCACGGACCACAAGACAUGAGGAUCACCCAUGUGGUAUUUAGAU	26.8 nM	28 nM		
CGCUACGUUUCGUAGCAGUGUCAUCGAGAAGGCCCUGACAUGAGGAUCACCCAUGUUGUUACAUGGGAGGAUAUCGAUGAUACG			13 nM	5.4 nM
